Experiments:
Human GPR99 (WT) = Human GPR99 (WT) (Homo sapiens, UniProt Q96P68); experiment: cAMP inhibition assay; format: cell-based
Method in brief: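 HeLa cells transiently expressing human GPR99 for 24 h, pretreated 12 h at 37 °C with 250 ng/mL PTX or vehicle. Cells harvested in HBSS with 5 mM HEPES, 0.1% BSA and 0.5 mM IBMX, then stimulated 30 min with varying ligand concentrations plus 2.5 μM forskolin. cAMP read by LANCE Ultra kit. Data are % of maximal response, mean ± SEM, ≥3 independent experiments; EC50 from three-parameter curve fit.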

Human GPR99 (wild-type) = Human GPR99 (wild-type) (Homo sapiens, UniProt Q96P68); experiment: IP-one accumulation assay, wild-type receptor; format: cell-based; settings: WT
GPR99/OXGR1 R148A = GPR99/OXGR1 R148A (Homo sapiens, UniProt Q96P68, R148A); experiment: IP-one accumulation assay, R148A mutant; format: cell-based; settings: R148A vs WT
GPR99/OXGR1 = GPR99/OXGR1 (Homo sapiens, UniProt Q96P68); settings: oxoglutarate for GPR99/OXGR1; no reference given; cited from earlier work
GPR99/OXGR1 Y92A = GPR99/OXGR1 Y92A (Homo sapiens, UniProt Q96P68, Y92A); experiment: IP-one accumulation assay, Y92A mutant; format: cell-based; settings: Y92A vs WT; oxoglutarate stimulation
GPR99/OXGR1 K32A = GPR99/OXGR1 K32A (Homo sapiens, UniProt Q96P68, K32A); experiment: IP-one accumulation assay, K32A mutant; format: cell-based; settings: K32A vs WT; oxoglutarate stimulation
GPR99/OXGR1 C141A = GPR99/OXGR1 C141A (Homo sapiens, UniProt Q96P68, C141A); experiment: IP-one accumulation assay, C141A mutant; format: cell-based; settings: C141A vs WT
GPR99 = GPR99 (Homo sapiens, UniProt Q96P68); settings: GPR99 recognition of oxoglutarate; cited from earlier work
[1] = 250 ng/mL PTX pretreatment 12 h

Compound	effect on cAMP response elicited by LTE4 (Human GPR99 (WT); [1])	effect on LTE4-induced IP1 accumulation (Human GPR99 (wild-type); [1])	effect of alanine substitution on oxoglutarate-induced receptor activation (IP1) (GPR99/OXGR1 R148A)	affinity (Kd) (GPR99/OXGR1)	increase in EC50 (IP1 accumulation) (GPR99/OXGR1 Y92A)	maximum response (Emax), IP1 accumulation (GPR99/OXGR1 Y92A)	increase in EC50 (IP1 accumulation) (GPR99/OXGR1 K32A)	maximum response (Emax), IP1 accumulation (GPR99/OXGR1 K32A)	effect of alanine substitution on oxoglutarate-induced receptor activation (IP1) (GPR99/OXGR1 C141A)	cAMP reduction downstream of Gi coupling (Human GPR99 (WT); HeLa, 2.5 μM forskolin)	EC50 (GPR99) [µM]	IP1 accumulation (PLC pathway downstream of Gq) (Human GPR99 (wild-type); HeLa)
pertussis toxin [PTX]	abrogated	without affecting IP1 accumulation										
O=C(O)CCC(=O)C(=O)O [oxoglutarate, 2-oxoglutarate]			little effect	hundreds of micromolar	more than 100 fold	remained unchanged	more than 100 fold	remained unchanged	little effect	failed to stimulate cAMP reduction	~200	increased IP1 accumulation

From PMC12714840 (Nature Communications, 2025)
